Results: ChEMBL document CHEMBL1127858, “Synthesis and evaluation of the anti-HIV activity of aza and deaza analogues of isoddA and their phosphates as prodrugs” (J Med Chem, 1994)

Columns and labels:
MT4 [1] = assay: Concentration required to reduce the viability of mock-infected MT-4 cells by 50% (4 days); type: functional; conditions: Homo sapiens, MT4, 96 h
Summary of the method: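 Mock-infected MT-4 cells (1 × 10⁴ per well) in RPMI with 10% FCS, exposed to a range of compound concentrations and incubated 4 days at 37 °C. Viable cells counted by MTT. CC50 is the dose cutting viability by 50%. Mean of three independent experiments. Cultures were checked periodically for mycoplasma.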

MT4 [2] = assay: Effective concentration required to achieve 50% protection of MT-4 cells against cytopathic effect of HIV-2 (8 days); type: functional, cell-based; conditions: Homo sapiens, MT4, 192 h
Summary of the method: (§1)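 MT-4 cells (1 × 10⁴ per well, RPMI with 10% FCS) with various compound concentrations, infected with 100 CCID50 of HIV-2 CBL 20 from persistently infected CEM supernatant. Viable cells read by MTT. EC50 is the dose giving 50% protection from virus cytopathicity. Mean of three independent experiments.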

[3] = Ratio of CC50 value that of EC50 value(HIV-1); type: functional
Summary of the method: (§2)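 Selectivity index as the CC50/EC50 ratio. CC50 comes from mock-infected MT-4 viability by MTT. EC50 comes from MTT-measured protection of MT-4 cells infected with 100 CCID50 of HIV-1 IIIB or HIV-2 CBL 20. Data are means of three experiments.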

[4] = Ratio of CC50 value that of EC50 value(HIV-2); type: functional; summary of the method: as §2
MT4 [5] = assay: Effective concentration required to achieve 50% protection of MT-4 cells against cytopathic effect of HIV-1 (4 days); type: functional, cell-based; conditions: Homo sapiens, MT4, 96 h
Summary of the method: as §1, with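 “HIV-1 IIIB” for “HIV-2 CBL 20”, “H9/IIIB” for “CEM”, “After 4 days at 37 °C, viable” for “Viable”, “experiments. Cytotoxicity run in parallel.” for “experiments.”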

SMILES | CC50 (MT4 [1]) | EC50 (MT4 [2]) | Ratio [3] | Ratio [4] | EC50 (MT4 [5])
COC(=O)C(C)NP(=O)(OCC1CC(n2cnc3c(N)ncnc32)CO1)Oc1ccccc1 (configuration not stated) | 2.9 µM | 0.04 µM | 48 | 65 | 0.06 µM
COC(=O)C(C)NP(=O)(OCC1CC(n2nnc3c(N)ncnc32)CO1)Oc1ccccc1 (configuration not stated) | 146 µM | 105 µM | 8.5 | 1.4 | 17 µM
Nc1ncnc2c1ncn2[C@H]1CO[C@@H](CO)C1 | > 425 µM | 32 µM | > 20 | > 13 | 21 µM
O=c1[nH]cnc2c1ncn2[C@H]1CC[C@@H](CO)O1 [DIDANOSINE] | > 425 µM | 11 µM | > 42 | > 38 | 10 µM
Nc1nccc2c1ncn2C1COC(CO)C1 (configuration not stated) | > 425 µM | > 425 µM | – | – | > 425 µM
Nc1ccnc2c1ncn2C1COC(COP(=O)(OCC(Cl)(Cl)Cl)OCC(Cl)(Cl)Cl)C1 (configuration not stated) | > 100 µM | > 100 µM | – | – | > 100 µM
Nc1nccc2c1nnn2C1COC(CO)C1 (configuration not stated) | > 425 µM | > 425 µM | – | – | > 425 µM
Nc1nccc2c1ncn2C1COC(COP(=O)(OCC(Cl)(Cl)Cl)OCC(Cl)(Cl)Cl)C1 (configuration not stated) | 34 µM | > 34 µM | – | – | > 34 µM
Cc1cn([C@H]2C[C@H](N=[N+]=[N-])[C@@H](CO)O2)c(=O)[nH]c1=O [ZIDOVUDINE] | > 80 µM | 0.04 µM | – | – | 0.01 µM
Nc1ncnc2c1nnn2C1COC(CO)C1 (configuration not stated) | > 425 µM | > 425 µM | – | – | > 425 µM
Nc1ncnc2c1nnn2C1COC(COP(=O)(OCC(Cl)(Cl)Cl)OCC(Cl)(Cl)Cl)C1 (configuration not stated) | 92 µM | > 92 µM | – | – | > 92 µM
Nc1ncnc2c1ncn2C1COC(COP(=O)(OCC(Cl)(Cl)Cl)OCC(Cl)(Cl)Cl)C1 (configuration not stated) | ≥ 173 µM | > 173 µM | > 2 | – | 87 µM
Nc1ccnc2c1ncn2C1COC(CO)C1 (configuration not stated) | > 425 µM | > 425 µM | – | – | > 425 µM
Nc1nccc2c1nnn2C1COC(COP(=O)(OCC(Cl)(Cl)Cl)OCC(Cl)(Cl)Cl)C1 (configuration not stated) | > 173 µM | > 173 µM | – | – | > 173 µM
Nc1ccnc2c1nnn2C1COC(CO)C1 (configuration not stated) | > 425 µM | > 425 µM | – | – | > 425 µM
Nc1ccnc2c1nnn2C1COC(COP(=O)(OCC(Cl)(Cl)Cl)OCC(Cl)(Cl)Cl)C1 (configuration not stated) | > 100 µM | > 100 µM | – | – | > 100 µM
